The record followed here is ChEMBL document CHEMBL3997766, “Synthesis and pre-clinical studies of new amino-acid ester thiazolide prodrugs” (Eur J Med Chem, 2017).

The subject of data set [1] is Rattus norvegicus. Put plainly: Oral bioavailability in Sprague-Dawley rat assessed as RM-4848 level in plasma at 30 mg/kg administered as single dose. The format is ADME, organism-based. Conditions: in vivo. The procedure, abridged:
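Groups of three rats received a single oral dose (30 mg/kg) or intravenous dose (6 mg/kg), with serial blood sampling from 5 min to 24 h. Absolute bioavailability came from the AUC after oral versus intravenous dosing, with the AUC corrected for dose to 30 mg/kg.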

Data set [2] relates to Rattus norvegicus. Put plainly: Elimination half life in Sprague-Dawley rat assessed as RM-4848 level in plasma at 30 mg/kg, po administered as single dose. Type of data set: ADME, organism-based. The following applies: in vivo. In a few lines: (§1)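 Rats in groups of three received one compound as a single oral dose (30 mg/kg) or a single intravenous injection (6 mg/kg), with four compounds studied separately. Serial blood samples were drawn at 5, 10, 15 and 30 min and at 1, 2, 4, 8, 23 and 24 h post-dose. Plasma parent drug and metabolites were quantified and PK parameters were derived.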

The test system of data set [3] is Rattus norvegicus. In words: Drug metabolism in Sprague-Dawley rat assessed as RM-4848-glucuronide formation at 6.4 mg/kg, iv measured at 0.25 to 1 hrs post dose. Type of data set: ADME, organism-based. Conditions: in vivo.
The subject of data set [4] is Rattus norvegicus. Put plainly: AUC (0 to t) in Sprague-Dawley rat assessed as RM-4848 level in plasma at 30 mg/kg, po administered as single dose. Type of data set: ADME, organism-based. The following applies: in vivo. In a few lines:
as §1

Data set [5] relates to Rattus norvegicus. Put plainly: AUC (0 to t) in Sprague-Dawley rat assessed as RM-4848-glucuronide level in plasma at 30 mg/kg, po administered as single dose. The format is ADME, organism-based. Conditions: in vivo. The procedure, abridged: as §1
The test system of data set [6] is Plasma. Put plainly: Drug metabolism in Sprague-Dawley rat assessed as RM-4848-glucuronide formation in plasma at 6 mg/kg, iv administered as single dose. The following applies: in vivo. Type of data set: ADME, organism-based. In a few lines: as §1
In data set [7] the test system is Rattus norvegicus. Put plainly: Cmax in Sprague-Dawley rat assessed as RM-4848 level in plasma at 30 mg/kg, po administered as single dose. Conditions: in vivo. Type of data set: ADME, organism-based. Set-up: dose 30 mg/kg, route oral. The procedure, abridged: as §1
The test system of data set [8] is Rattus norvegicus. In words: Cmax in Sprague-Dawley rat assessed as RM-4848-glucuronide level in plasma at 30 mg/kg, po administered as single dose. Set-up: dose 30 mg/kg, route oral. Type of data set: ADME, organism-based. The following applies: in vivo. The procedure, abridged:
as §1

Data set [9] deals with Rattus norvegicus. In words: Cmax in Sprague-Dawley rat assessed as RM-4848 level in plasma at 6 mg/kg, iv administered as single dose. The format is ADME, organism-based. Set-up: dose 6 mg/kg, route intravenous. Conditions: in vivo. The procedure, abridged:
as §1

For data set [10], the system named is Plasma. Put plainly: Drug metabolism in Sprague-Dawley rat assessed as RM-4848 formation in plasma at 30 mg/kg, po measured at 0.25 to 0.5 post dose. The format is ADME, organism-based. Conditions: in vivo. The procedure, abridged:
as §1

Data set [11] relates to Rattus norvegicus. In words: AUC (0 to t) in Sprague-Dawley rat assessed as RM-4848-glucuronide level at 6 mg/kg, iv administered as single dose. Conditions: in vivo. Type of data set: ADME, organism-based. In a few lines:
as §1

For data set [12], the system named is Rattus norvegicus. Put plainly: Cmax in Sprague-Dawley rat assessed as RM-4848-glucuronide level at 6 mg/kg, iv administered as single dose. The format is ADME, organism-based. More on the design: dose 6 mg/kg, route intravenous. The following applies: in vivo. In a few lines: as §1
Data set [13] deals with Plasma. In words: Drug metabolism in Sprague-Dawley rat assessed as RM-4848 formation in plasma at 6.4 mg/kg, iv measured at 1 to 4 hrs post dose. The format is ADME, organism-based. Conditions: in vivo.
The subject of data set [14] is Rattus norvegicus. Put plainly: Elimination half life in Sprague-Dawley rat assessed as RM-4848-glucuronide level at 30 mg/kg, po administered as single dose. The following applies: in vivo. Type of data set: ADME, organism-based. In a few lines:
as §1

Data set [15] has as its system Rattus norvegicus. Put plainly: Elimination half life in Sprague-Dawley rat assessed as RM-4848 level in plasma at 6.4 mg/kg, iv. Type of data set: ADME, organism-based. The following applies: in vivo.
The subject of data set [16] is Plasma. In words: Drug metabolism in Sprague-Dawley rat assessed as RM4848-glucuronide formation in plasma at 30 mg/kg, po measured at 0.25 to 0.5 post dose. The format is ADME, organism-based. The following applies: in vivo. The procedure, abridged:
as §1

Data set [17] concerns Rattus norvegicus. Put plainly: Tmax in Sprague-Dawley rat assessed as RM-4848-glucuronide level in plasma at 30 mg/kg, po administered as single dose. The format is ADME, organism-based. The following applies: in vivo. In a few lines:
(§2)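 Rats in groups of three got a single oral dose (30 mg/kg) or a single intravenous injection (6 mg/kg). Serial blood samples were taken at 5, 10, 15 and 30 min and at 1, 2, 4, 8, 23 and 24 h post-dose for plasma drug and glucuronide levels. Bioavailability came from oral versus intravenous AUC after dose correction to 30 mg/kg.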

Data set [18] relates to Rattus norvegicus. In words: AUC (0 to t) in Sprague-Dawley rat assessed as RM-4848 level in plasma at 6 mg/kg, iv administered as single dose. The format is ADME, organism-based. The following applies: in vivo. The procedure, abridged:
as §1

Data set [19] deals with Rattus norvegicus. Put plainly: Tmax in Sprague-Dawley rat assessed as RM-4848-glucuronide formation at 6.4 mg/kg, iv. Type of data set: ADME, organism-based. Conditions: in vivo. The procedure, abridged: as §2
Data set [20] deals with Rattus norvegicus. Put plainly: Elimination half life in Sprague-Dawley rat assessed as RM-4848-glucuronide level at 6.4 mg/kg, iv. Type of data set: ADME, organism-based. The following applies: in vivo.
Data set [21] deals with Rattus norvegicus. In words: AUC (0 to t) in Sprague-Dawley rat assessed as Tizoxanide level at 30 mg/kg, po administered as single dose. Conditions: in vivo. Type of data set: ADME, organism-based. The procedure, abridged: (§3)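 Plasma tizoxanide and tizoxanide glucuronide were measured and PK parameters derived. AUCs were dose-corrected to 30 mg/kg for bioavailability.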

Data set [22] relates to Rattus norvegicus. Put plainly: Tmax in female Sprague-Dawley rat assessed as tizoxanide-glucuronide level in plasma at 30 mg/kg, po administered as single dose. Conditions: in vivo. The format is ADME, organism-based. The procedure, abridged: as §3
Data set [23] has as its system Rattus norvegicus. Put plainly: Tmax in male Sprague-Dawley rat assessed as tizoxanide-glucuronide level in plasma at 30 mg/kg, po administered as single dose. The format is ADME, organism-based. The following applies: in vivo. In a few lines: as §3
The subject of data set [24] is Rattus norvegicus. Put plainly: Cmax in Sprague-Dawley rat assessed as Tizoxanide-glucuronide level in plasma at 6 mg/kg, iv administered as single dose. Type of data set: ADME, organism-based. More on the design: dose 6 mg/kg, route intravenous. Conditions: in vivo. The procedure, abridged: as §1
For data set [25], the system named is Rattus norvegicus. Put plainly: AUC (0 to t) in Sprague-Dawley rat assessed as tizoxanide-glucuronide level in plasma at 30 mg/kg, po administered as single dose. The following applies: in vivo. The format is ADME, organism-based. The procedure, abridged:
as §3

The subject of data set [26] is Rattus norvegicus. In words: Elimination half life in Sprague-Dawley rat assessed as Tizoxanide level in plasma at 6 mg/kg, iv administered as single dose. The format is ADME, organism-based. The following applies: in vivo. The procedure, abridged: as §3
The subject of data set [27] is Rattus norvegicus. In words: Tmax in male Sprague-Dawley rat assessed as Tizoxanide-glucuronide level in plasma at 6 mg/kg, iv administered as single dose. The following applies: in vivo. Type of data set: ADME, organism-based. In a few lines:
as §3

Data set [28] can be described thus: Drug excretion in po dosed human urine. The following applies: read-out: Drug excretion. The format is ADME, organism-based.
The nature of data set [29]: Drug excretion in po dosed human faeces. The format is ADME, organism-based, Feces. The following applies: read-out: Drug excretion.
In data set [30] the test system is Rattus norvegicus. Put plainly: Tmax in female Sprague-Dawley rat assessed as Tizoxanide level in plasma at 30 mg/kg, po. The format is ADME, organism-based. The following applies: in vivo. The procedure, abridged:
as §3

Data set [31] concerns Rattus norvegicus. In words: AUC (0 to t) in male Sprague-Dawley rat assessed as Tizoxanide-glucuronide level in plasma at 6 mg/kg, iv administered as single dose. Type of data set: ADME, organism-based. Conditions: in vivo. The procedure, abridged: as §3
Data set [32] in a line: Oral bioavailability in human. The format is ADME, organism-based. The following applies: in vivo.
Data set [33] has as its system Rattus norvegicus. Put plainly: AUC (0 to t) in Sprague-Dawley rat assessed as Tizoxanide level in plasma at 6 mg/kg, iv administered as single dose. Conditions: in vivo. The format is ADME, organism-based. The procedure, abridged:
as §3

For data set [34], the system named is Rattus norvegicus. Put plainly: Tmax in female Sprague-Dawley rat assessed as Tizoxanide-glucuronide level in plasma at 6 mg/kg, iv administered as single dose. The format is ADME, organism-based. The following applies: in vivo. The procedure, abridged:
as §3

The subject of data set [35] is Rattus norvegicus. In words: Cmax in Sprague-Dawley rat assessed as Tizoxanide level in plasma at 6 mg/kg, iv administered as single dose. Conditions: in vivo. The format is ADME, organism-based. Set-up: dose 6 mg/kg, route intravenous. In a few lines: as §1
For data set [36], the system named is Rattus norvegicus. In words: Cmax in Sprague-Dawley rat assessed as Tizoxanide level in plasma at 30 mg/kg, po administered as single dose. Type of data set: ADME, organism-based. More on the design: dose 30 mg/kg, route oral. Conditions: in vivo. The procedure, abridged: as §1
Data set [37] deals with Plasma. Put plainly: Drug metabolism in Sprague-Dawley rat assessed as tizoxanide-glucuronide formation in plasma at 30 mg/kg, po administered as single dose measured after 5 mins. The format is ADME, organism-based. The following applies: in vivo. In a few lines: as §3
In data set [38] the test system is Rattus norvegicus. In words: Cmax in Sprague-Dawley rat assessed as tizoxanide-glucuronide level in plasma at 30 mg/kg, po administered as single dose. Type of data set: ADME, organism-based. More on the design: dose 30 mg/kg, route oral. Conditions: in vivo. The procedure, abridged:
as §1

Data set [39] relates to Rattus norvegicus. Put plainly: Tmax in male Sprague-Dawley rat assessed as Tizoxanide level in plasma at 30 mg/kg, po. Type of data set: ADME, organism-based. The following applies: in vivo. In a few lines:
as §3

With `CC(=O)Oc1ccccc1C(=O)Nc1ncc(Cl)s1`, the F in data set [1] is on record as 1%. Besides, the “beta t1/2” value in data set [2] was 180 min; in data set [14] it was 368 min; in data set [15], 40.2 min; in data set [20], 150 to 192 min. Besides, the Drug metabolism result in data set [3], in [6], in data set [10], in data set [13] and in data set [16] was “Metabolite_Detected” in each case. Further, the AUCt came out at 130 ng·h/mL in [4], 10040 ng·h/mL in data set [5], 19400 ng·h/mL in data set [11] and 3480 ng·h/mL in data set [18]. Moreover, the Cmax in data set [7] amounted to 101 ng/mL; in [8], 2080 ng/mL; in data set [9], 9980 ng/mL; in data set [12], 17300 ng/mL. For the same compound, the Tmax in data set [17] is 15 to 30 min; in data set [19] it was 15 to 60 min.
On to `CC(=O)Oc1ccccc1C(=O)Nc1ncc([N+](=O)[O-])s1` [NITAZOXANIDE], for which the AUCt in data set [21] amounted to 2040 ng·h/mL; in data set [25], 15950 ng·h/mL; in [31], 6500 ng·h/mL; in data set [33], 14100 ng·h/mL. Also, the Tmax in data set [22] was 84 min; in data set [23] it was 42 min; in [27], 24 min; in data set [30], 126 min; in [34] it was 42 min; in data set [39], 42 min. For the same compound, the Cmax came to 11050 ng/mL in data set [24], 20500 ng/mL in data set [35], 742 ng/mL in data set [36] and 4620 ng/mL in data set [38]. For the same compound, the “beta t1/2” value in data set [26] was determined as 12 min. Also, the results for the dose excreted in data set [28] and in data set [29] were 33% and 64%, respectively. Moreover, the bioavailability in data set [32] was at most 30%. For the same compound, the Drug metabolism result in [37] is on record as “Metabolite_Detected”.

One may read the bioavailability as the share of a dose that reaches the circulation, judged against a reference dose that is usually intravenous. The low end stands for poor availability, the high end for good availability.
